From ChEMBL document CHEMBL1155099, “Natural products in parallel synthesis: triazole libraries of nonactic acid” (2008)
Active and inactive are the calls of the source.

How the values were obtained:
Type in all cases: functional, organism-based
Staphylococcus aureus = assay: Antibacterial activity against Staphylococcus aureus at 1 mM by almar blue dye reduction assay
Summary of the method: (§1)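 Single-point primary screen at 1 mM using Alamar Blue dye reduction as the growth read-out.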

Pseudomonas aeruginosa = assay: Antibacterial activity against Pseudomonas aeruginosa at 1 mM by almar blue dye reduction assay; summary of the method: as §1
Escherichia coli = assay: Antibacterial activity against Escherichia coli at 1 mM by almar blue dye reduction assay; summary of the method: as §1
Bacillus subtilis = assay: Antibacterial activity against Bacillus subtilis at 1 mM by almar blue dye reduction assay; summary of the method: as §1
Bacillus cereus = assay: Antibacterial activity against Bacillus cereus at 1 mM by almar blue dye reduction assay; summary of the method: as §1
Cryptococcus neoformans = assay: Antifungal activity against Cryptococcus neoformans at 1 mM by almar blue dye reduction assay; summary of the method: as §1
Saccharomyces cerevisiae = assay: Antifungal activity against Saccharomyces cerevisiae at 1 mM by almar blue dye reduction assay; summary of the method: as §1
Candida albicans = assay: Antifungal activity against Candida albicans at 1 mM by almar blue dye reduction assay; summary of the method: as §1
Bacillus anthracis = assay: Antibacterial activity against Bacillus anthracis at 1mM by almar blue dye reduction assay

Measured: Activity

C[C@H](C[C@@H]1CC[C@H]([C@@H](C)C(=O)N2CCCC2)O1)n1cc(C#CCOc2cccc(-c3ccccc3)c2)nn1
inactive: all assays above

C[C@H](C[C@@H]1CC[C@H]([C@@H](C)C(=O)N2CCN(CC3CCCO3)CC2)O1)n1cc(C#Cc2ccccc2)nn1 (stereo partly specified)
inactive: all assays above

CCN(CC)C(=O)[C@H](C)[C@H]1CC[C@@H](C[C@@H](C)n2cc(C#CCC3CCCC3)nn2)O1
inactive: all assays above

C[C@H](C[C@@H]1CC[C@H]([C@@H](C)C(=O)N(C)Cc2ccccc2)O1)n1cc(C#CCOc2cccc(-c3ccccc3)c2)nn1
inactive: all assays above

CCN(CC)C(=O)[C@H](C)[C@H]1CC[C@@H](C[C@@H](C)n2cc(C#Cc3cccc4ccccc34)nn2)O1
inactive: all assays above

CCOC(=O)C#Cc1cn([C@H](C)CC2CCC([C@@H](C)C(=O)N(CC)CC)O2)nn1 (single isomer, unassigned)
inactive: all assays above

C[C@H](C[C@@H]1CC[C@H]([C@@H](C)C(=O)N2CCN(CC3CCCO3)CC2)O1)n1cc(C#CCOc2ccc(Br)cc2)nn1 (stereo partly specified)
inactive: all assays above

C[C@H](CC1CCC([C@@H](C)C(=O)N2CCCC2)O1)n1cc(C#CCCCC#N)nn1 (single isomer, unassigned)
inactive: all assays above

CCN(CC)C(=O)[C@H](C)[C@H]1CC[C@@H](C[C@@H](C)n2cc(C#CCc3ccccc3)nn2)O1
inactive: all assays above
